What all share (format): functional, cell-based
For experiment [1], the system named is DU-145. The experiment in a line: Antiproliferative activity against human DU-145 cells assessed as reduction in cell viability. The essentials:
(§1)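 Human prostate cancer cells taken from exponential-phase culture, seeded at 8000–12,000 cells/well and allowed 24 h recovery. Compounds then added at 10 half-log concentrations in triplicate, with medium-only controls, for a total 96 h exposure. After a PBS wash, cells stained with propidium iodide plus 0.1% Triton X-100 for 1–2 h at room temperature. Fluorescence read (ex 530/em 620 nm) as attached viable cells. IC50 from 4-parameter curve fit, geometric mean of three independent experiments.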

The test system of experiment [2] is LNCaP. Description: Antiproliferative activity against human LNCaP cells assessed as reduction in cell viability. In short, it runs like this:
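Human prostate cancer cells taken from exponential-phase culture, seeded at 8000–12,000 cells/well and allowed 24 h recovery. Compounds then added at 10 half-log concentrations in triplicate, with medium-only controls, for a total 96 h exposure. After a PBS wash, cells stained with propidium iodide plus 0.1% Triton X-100 for 1–2 h at room temperature. IC50 from 4-parameter curve fit, geometric mean of three independent experiments.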

The test system of experiment [3] is VCaP. The experiment in a line: Antiproliferative activity against human VCaP cells assessed as reduction in cell viability. The essentials:
as §1

For experiment [4], the system named is CWR22R. The experiment in a line: Antiproliferative activity against human 22Rv1 cells assessed as reduction in cell viability. The essentials: as §1

Data on eleven compounds can be found in ChEMBL document CHEMBL4706676 (Bioorg Med Chem Lett, 2021).

In general, IC50 refers to the point on the concentration scale where inhibition reaches its midpoint. In the case of `CC(O)(C[S+]([O-])c1ccc(F)cc1F)C(=O)Nc1ccc([N+](=O)[O-])cc1C(F)(F)F` (stereo not drawn), the IC50 in experiment [1] (Homo sapiens, DU-145) is more than 100 µM; in experiment [2] (Homo sapiens, LNCaP), 24.4 µM; in experiment [3] it was more than 100 µM; in experiment [4] (Homo sapiens, 22Rv1), 51.1 µM.

As for `CC(O)(C[S+]([O-])c1ccc(C(F)(F)F)cn1)C(=O)Nc1ccc(C#N)c(C(F)(F)F)c1` (stereo in doubt; form 1), the IC50 in experiment [1] (Homo sapiens, DU-145) was 100 µM; in experiment [2] (Homo sapiens, LNCaP), 95.4 µM; in experiment [3] it was more than 100 µM; in experiment [4] (Homo sapiens, 22Rv1) it was 65.5 µM.

With `CC(O)(C[S+]([O-])c1ccc(OC(F)(F)F)cc1)C(=O)Nc1ccc([N+](=O)[O-])cc1C(F)(F)F` (stereo not drawn), the IC50 is more than 100 µM in experiment [1] (Homo sapiens, DU-145); more than 100 µM in experiment [2] (Homo sapiens, LNCaP); more than 100 µM in experiment [3]; more than 100 µM in experiment [4] (Homo sapiens, 22Rv1).

As for `CC(O)(C[S+]([O-])c1ccccn1)C(=O)Nc1ccc(C#N)c(C(F)(F)F)c1` (stereo not drawn), the IC50 in experiment [1] (Homo sapiens, DU-145) is more than 100 µM; in experiment [2] (Homo sapiens, LNCaP), more than 100 µM; in experiment [3] it was more than 100 µM; in experiment [4] (Homo sapiens, 22Rv1), more than 100 µM.

For `CC(O)(C[S+]([O-])c1ccc(C(F)(F)F)cn1)C(=O)Nc1ccc([N+](=O)[O-])cc1C(F)(F)F` (stereo not drawn), the IC50 in experiment [1] (Homo sapiens, DU-145) was more than 100 µM; in experiment [2] (Homo sapiens, LNCaP), more than 100 µM; in experiment [3], more than 100 µM; in experiment [4] (Homo sapiens, 22Rv1) it was more than 100 µM.

Turning to `CC(O)(C[S+]([O-])c1ccc(C(F)(F)F)cc1)C(=O)Nc1ccc([N+](=O)[O-])cc1C(F)(F)F` (stereo not drawn), the IC50 in experiment [1] (Homo sapiens, DU-145) amounted to 36.5 µM; in experiment [2] (Homo sapiens, LNCaP) it was 25.6 µM; in experiment [3] it was 24.2 µM; in experiment [4] (Homo sapiens, 22Rv1) it was 21.1 µM.

For `CC(O)(C[S+]([O-])c1ccccn1)C(=O)Nc1ccc([N+](=O)[O-])cc1C(F)(F)F` (stereo not drawn), the IC50 was more than 100 µM in experiment [1] (Homo sapiens, DU-145); more than 100 µM in experiment [2] (Homo sapiens, LNCaP); 100 µM in experiment [3]; more than 100 µM in experiment [4] (Homo sapiens, 22Rv1).

With `CC(O)(C[S+]([O-])c1ccc(OC(F)(F)F)cc1)C(=O)Nc1ccc(C#N)c(C(F)(F)F)c1` (stereo not drawn), the IC50 in experiment [1] (Homo sapiens, DU-145) is 52.1 µM; in experiment [2] (Homo sapiens, LNCaP), 36.2 µM; in experiment [3], 53.5 µM; in experiment [4] (Homo sapiens, 22Rv1), 41.2 µM.

Regarding `CC(O)(C[S+]([O-])c1ccc(F)c(F)c1)C(=O)Nc1ccc([N+](=O)[O-])cc1C(F)(F)F` (single isomer, unassigned), the IC50 in experiment [1] (Homo sapiens, DU-145) was more than 100 µM; in experiment [2] (Homo sapiens, LNCaP) it was more than 100 µM; in experiment [3], more than 100 µM; in experiment [4] (Homo sapiens, 22Rv1) it was more than 100 µM.

As for `CC(O)(C[S+]([O-])c1ccccc1OC(F)(F)F)C(=O)Nc1ccc([N+](=O)[O-])cc1C(F)(F)F` (stereo not drawn), the IC50 in experiment [1] (Homo sapiens, DU-145) turned out to be 31.1 µM; in experiment [2] (Homo sapiens, LNCaP) it was 9.09 µM; in experiment [3] it was 20.7 µM; in experiment [4] (Homo sapiens, 22Rv1), 15.2 µM.

`CC(O)(C[S+]([O-])c1ccc(C(F)(F)F)cn1)C(=O)Nc1ccc(C#N)c(C(F)(F)F)c1` (stereo in doubt; form 2): the IC50 in experiment [1] (du-145) is more than 100 µM; in experiment [2] (lncap) it was more than 100 µM; in experiment [4] (cwr22r) it was 77 µM.
